Among the data in ChEMBL document CHEMBL4130437, “Bioassay-Guided Isolation of Antibacterial Metabolites from Emericella sp. TJ29” (J Nat Prod, 2017) are MIC and Activity values, retold here.

Converted amounts (≈) assume the structure as drawn. The source made the active and inactive calls. No cut-off for these calls is given here.

Data set [1] concerns Escherichia coli. The data set can be described thus: Antibacterial activity against ESBL-producing Escherichia coli ATCC 35218 after 16 hrs by broth microdilution method. The conditions noted are these: ATCC 35218, 16 h. The class given is functional. The method, boiled down: (§1)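 Broth microdilution MIC with the inoculum standardized to about 5 × 10^5 CFU/mL. Plates were incubated 16 h at 37 °C. MIC was taken as the lowest concentration with no visible bacterial growth. Each experiment was run three times.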

Data set [2] concerns Klebsiella pneumoniae. The data set can be described thus: Antibacterial activity against Klebsiella pneumoniae ATCC 700603 after 16 hrs by broth microdilution method. The class given is functional. The conditions noted are these: Klebsiella pneumoniae, 700603, 16 h. The method in brief:
as §1

In data set [3] the test system is Enterococcus faecalis. The data set can be described thus: Antibacterial activity against Enterococcus faecalis ATCC 29212 after 16 hrs by broth microdilution method. Type of data set: functional. The note with it: ATCC 29212, 16 h. The method, boiled down:
as §1

In data set [4] the test system is Pseudomonas aeruginosa. The data set can be described thus: Antibacterial activity against Pseudomonas aeruginosa ATCC 15442 after 16 hrs by broth microdilution method. Type of data set: functional. The note with it: ATCC 15442, 16 h. The method in brief: as §1
Data set [5] has as its system Staphylococcus aureus. The data set can be described thus: Antibacterial activity against methicillin-resistant Staphylococcus aureus ATCC 43300 after 16 hrs by broth microdilution method. The class given is functional. The conditions noted are these: ATCC 43300, 16 h.
Data set [6] has as its system Escherichia coli. The data set can be described thus: Bacteriostatic activity against ESBL-producing Escherichia coli ATCC 35218 after 2 to 24 hrs by time kill assay. The class given is functional, organism-based. The method in brief:
(§2)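 Overnight MHB culture was diluted into fresh MHB at 5 × 10^5 CFU/mL. Tubes got varied compound concentrations, with untreated inoculated medium as control, and were shaken at 37 °C. At 2, 4, 6, 8, 12 and 24 h, samples were serially diluted, plated on tryptic soy agar and incubated overnight at 37 °C, then colonies were counted. Done at least three times, mean/SD.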

The test system of data set [7] is BEAS-2B. The data set can be described thus: Cytotoxicity against human BEAS2B cells assessed as reduction in cell viability at 0.064 to 40 uM after 48 hrs by MTS assay. Type of data set: cell-based. The method in brief: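 BEAS-2B cells grown in RPMI-1640 or DMEM with 10% FBS at 37 °C under 5% CO2. Seeded at 1 × 10^5 cells/mL and left to adhere 12 h. Exposed to compound at various concentrations in triplicate for 48 h, with cisplatin and paclitaxel as positive controls. MTS was added for 4 h, then cells were lysed in SDS/DMF and OD read at 490 nm. IC50 by Reed–Muench.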

Data set [8] has as its system Escherichia coli. The data set can be described thus: Bactericidal activity against ESBL-producing Escherichia coli ATCC 35218 after 2 to 24 hrs by time kill assay. The class given is functional, organism-based. The method, boiled down:
as §2

Turning to `COc1cccc2c1CO[C@@H]2C[C@@H](O)[C@@H](O)[C@H]1O[C@@H]1C`, the MIC in data set [1], in data set [2], in data set [3], in data set [4] and in data set [5] was over 128 µg/mL in each case.
For `C=C1[C@H]2C(=O)[C@@]3(C)C[C@]4(CC[C@H]5C(C)(C)C(=O)C=C[C@]5(C)[C@H]24)[C@@]12COC(=O)[C@@H]2[C@H]3O`, the MIC in data set [1] was 2 µg/mL (≈ 4.87 µM); in data set [2], 32 µg/mL (≈ 78 µM); in data set [3] it was 32 µg/mL (≈ 78 µM); in data set [4] it was 8 µg/mL (≈ 19.5 µM); in data set [5], 32 µg/mL (≈ 78 µM). Moreover, the outcome in data set [6] was Active. Besides, in data set [7], the Activity result is on record as “Non-Toxic”.
For the compound `COc1cccc(/C=C/[C@@H](O)[C@@H](O)[C@H]2O[C@@H]2C)c1CO`, the MIC in data set [1] was 32 µg/mL (≈ 114 µM); in data set [2], over 128 µg/mL; in data set [3] it was over 128 µg/mL; in data set [4] it was 32 µg/mL (≈ 114 µM); in data set [5], 64 µg/mL (≈ 228 µM).
`C=C1[C@H]2C(=O)[C@]3(C)C=C4C(=O)OC[C@]14[C@@]1(CC[C@H]4C(C)(C)C(=O)C=C[C@]4(C)[C@H]21)C3`: the MIC in data set [1] is 32 µg/mL (≈ 81.5 µM); in data set [2], 64 µg/mL (≈ 163 µM); in data set [3] it was over 128 µg/mL; in data set [4] it was 32 µg/mL (≈ 81.5 µM); in data set [5], 64 µg/mL (≈ 163 µM).
Turning to `CC1(C)C(=O)C=C[C@@]2(C)[C@H]1CC[C@@]13C[C@@]4(C)C=C5C(=O)OC[C@]51[C@@]1(CO1)[C@@H](C4=O)[C@@H]23`, the MIC was 32 µg/mL (≈ 78.3 µM) in data set [1]; over 128 µg/mL in data set [2]; over 128 µg/mL in data set [3]; 64 µg/mL (≈ 157 µM) in data set [4]; over 128 µg/mL in data set [5].
Regarding `CCC[C@H](O)[C@H](O)C[C@H]1OCc2cccc(OC)c21`, the MIC in data set [1] was 8 µg/mL (≈ 30 µM); in data set [2], over 128 µg/mL; in data set [3], 32 µg/mL (≈ 120 µM); in data set [4] it was 32 µg/mL (≈ 120 µM); in data set [5], over 128 µg/mL.
As to `C=C1[C@H]2C(=O)[C@]3(C)C=C4C(=O)OC[C@]14[C@@]1(CC[C@H]4C(C)(C)C(=O)C=C[C@]4(C)[C@]21O)C3`, the MIC in data set [1] was 64 µg/mL (≈ 157 µM); in data set [2] it was over 128 µg/mL; in data set [3], over 128 µg/mL; in data set [4] it was over 128 µg/mL; in data set [5] it was over 128 µg/mL.
For the compound `CCC[C@H](O)[C@H](O)C[C@H]1OCc2c(OC)cccc21`, the MIC in data set [1] stood at 4 µg/mL (≈ 15 µM); in data set [2], 16 µg/mL (≈ 60.1 µM); in data set [3], 32 µg/mL (≈ 120 µM); in data set [4], 4 µg/mL (≈ 15 µM); in data set [5], 32 µg/mL (≈ 120 µM). Moreover, in data set [7], the Activity result is “Non-Toxic”. Also, the result in data set [8] was Active.
As to `CO/N=C(\C(=O)N[C@@H]1C(=O)N2C(C(=O)O)=C(CSc3nc(=O)c(O)nn3C)CS[C@H]12)c1csc(N)n1` [CEFTRIAXONE], the MIC in data set [2] and in data set [4] was 1 µg/mL (≈ 1.8 µM) in each case.
`O=C(N[C@H](CO)[C@H](O)c1ccc([N+](=O)[O-])cc1)C(Cl)Cl` [CHLORAMPHENICOL]: the MIC in data set [3] was 16 µg/mL (≈ 49.5 µM).
`NCC[C@H](O)C(=O)N[C@@H]1C[C@H](N)[C@@H](O[C@H]2O[C@H](CN)[C@@H](O)[C@H](O)[C@H]2O)[C@H](O)[C@H]1O[C@H]1O[C@H](CO)[C@@H](O)[C@H](N)[C@H]1O` [AMIKACIN] displayed an MIC in data set [1] of 2 µg/mL (≈ 3.42 µM).
